Laboratory results published in ChEMBL document CHEMBL4477209, “Indole-2-carboxamide-based MmpL3 Inhibitors Show Exceptional Antitubercular Activity in an Animal Model of Tuberculosis Infection” (J Med Chem, 2016).
≈ marks a conversion by molar mass, not a printed value. Calls of active or inactive are those of the source. No cut-off for these calls is given here.

Experiments:
[1] = tested on: Mycobacterium tuberculosis H37Rv; assay: Inhibition of MmpL3 in clinical isolates of drug sensitive Mycobacterium tuberculosis H37Rv after 7 to 14 days by alamar blue assay
[2] = tested on: Mycobacterium tuberculosis; assay: (§1) Antimycobacterial activity against Mycobacterium tuberculosis H37Rv grown on serum of 100 mg/kg, po treated BALB/c mouse for 30 to 120 mins assessed as reduction in bacterial growth followed by bacterial addition incubated for 7 days by alamar blue reagent based serum inhibition titration assay; assay type: functional, organism-based
Procedure, shortened: (§2)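 Six-week-old female BALB/c mice (20 g) given one oral dose as suspension in 0.5% CMC in water; isoniazid 10 mg/kg as positive control, vehicle as negative. Serum collected at 30, 60 and 120 min, pooled from three mice per time point, 2-fold serially diluted. 10^4 CFU H37Rv added per well, 7 days at 37 °C. alamarBlue added for 16−18 h, fluorescence read at Ex544/Em590 and plotted against serum titration.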

[3] = Oral bioavailability in BALB/c mouse at 100 mg/kg administered as single dose for 30 to 120 mins followed by Mycobacterium tuberculosis H37Rv addition to compound treated serum incubated for 7 days by alamar blue reagent based serum inhibition titration assay; assay type: ADME, organism-based; details: in vivo; procedure, shortened: as §2
[4] = tested on: Mycobacterium tuberculosis; assay: as §1, with “isolated from” for “of”; assay type: functional, organism-based; procedure, shortened: as §2
[5] = Selectivity index, ratio of IC50 for african green monkey Vero cells to MIC for clinical isolates of Mycobacterium tuberculosis; assay type: toxicity; details: read-out: Selectivity Index
Vero = assay: Cytotoxicity against african green monkey Vero cells; assay type: cell-based; details: Chlorocebus sabaeus
[6] = tested on: Mycobacterium tuberculosis; assay: Inhibition of MmpL3 in clinical isolates of drug sensitive Mycobacterium tuberculosis V4207 after 7 to 14 days by alamar blue assay
[7] = Oral bioavailability in BALB/c mouse at 100 mg/kg administered for 30 to 120 mins followed by Mycobacterium tuberculosis H37Rv addition to compound treated serum incubated for 7 days by alamar blue reagent based serum inhibition titration assay; assay type: ADME, organism-based; details: in vivo; procedure, shortened: as §2

| Structure (SMILES) | MIC90 [1] [µM] | further results |
| --- | --- | --- |
| O=C(NC1Cc2ccccc2C1)c1cc2c(F)cc(F)cc2[nH]1 | 102 (≈ 31.9 µg/mL) |  |
| Cc1cccc2cc(C(=O)NC3CCCCCC3)[nH]c12 | 30 (≈ 8.11 µg/mL) |  |
| Cc1cc(C)c2cc(CNC(=O)C3CCCCCC3)[nH]c2c1 | 54 (≈ 16.1 µg/mL) |  |
| O=C(NC12CC3CC(CC(C3)C1)C2)c1cc2c(Cl)cc(Cl)cc2[nH]1 | 0.011 (≈ 0.004 µg/mL) | Activity [2]: inactive; Drug uptake [3]: Not Active |
| C[C@@H](NC(=O)c1cc2c(F)cc(F)cc2[nH]1)C1CCCCC1 | 13 (≈ 3.98 µg/mL) |  |
| Cc1cc(C)c2[nH]c(C(=O)NC3CCCCCCC3)cc2c1 | 0.21 (≈ 0.0627 µg/mL) |  |
| O=C(N[C@@H]1C[C@H]2CC[C@@H]1C2)c1cc2c(Cl)cc(Cl)cc2[nH]1 (relative stereo) | 0.39 (≈ 0.126 µg/mL) |  |
| Cc1ccc2cc(C(=O)NC3CCCCCCC3)[nH]c2c1 | 0.11 (≈ 0.0313 µg/mL) |  |
| Cc1cc(C)c2[nH]c(C(=O)NC3CCCCCC3)cc2c1 | 3.5 (≈ 0.995 µg/mL) |  |
| Cc1cccc2[nH]c(C(=O)NC3CCCCCC3)cc12 | 0.93 (≈ 0.251 µg/mL) |  |
| COc1cc(OC)c2cc(C(=O)NC3CCCCCCC3)[nH]c2c1 | 0.19 (≈ 0.0628 µg/mL) |  |
| CC1(C)[C@@H]2CC[C@@H](CNC(=O)c3cc4c(Cl)cc(Cl)cc4[nH]3)[C@H]1C2 | 175 (≈ 63.9 µg/mL) |  |
| Cc1cccc2[nH]c(C(=O)NC3CCCCCCC3)cc12 | 0.11 (≈ 0.0313 µg/mL) |  |
| Nc1cccc2[nH]c(C(=O)NC3CCCCCCC3)cc12 | 20 (≈ 5.71 µg/mL) |  |
| C[C@@H]1[C@@H](NC(=O)c2cc3c(F)cc(F)cc3[nH]2)C[C@H]2C[C@@H]1C2(C)C | 0.19 (≈ 0.0632 µg/mL) |  |
| Cc1cc(C)c2cc(C(=O)NC3CCCCCCC3)[nH]c2c1 | 0.013 (≈ 0.00388 µg/mL) |  |
| CC(C)=CCC/C(C)=C/CNC(=O)c1cc2c(F)cc(F)cc2[nH]1 | > 192 |  |
| Cc1ccc2[nH]c(C(=O)NC3CCCCCCC3)cc2c1 | 0.88 (≈ 0.25 µg/mL) |  |
| C[C@@H]1[C@H]2C[C@@H](C[C@H]1NC(=O)c1cc3c(Cl)cc(Cl)cc3[nH]1)C2(C)C | 0.021 (≈ 0.00767 µg/mL) | Activity [4]: Active; selectivity ratio [5]: 2080; IC50 (Vero): 43.8 µM; MIC [6]: 43 µM (≈ 15.7 µg/mL); Drug uptake [7]: Active |
| O=C(NC1CCCCCCC1)c1cc2c(Cl)cc(Cl)cc2[nH]1 | 0.011 (≈ 0.00373 µg/mL) | Activity [4]: Active; selectivity ratio [5]: 2140 to 4270; IC50 (Vero): 23.5 to 47 µM; MIC [6]: 11 µM (≈ 3.73 µg/mL); Drug uptake [7]: Active |
